ChEMBL document CHEMBL2057113, “Modern phenotypic drug discovery is a viable, neoclassic pharma strategy” (J Med Chem, 2012)
pEC50, pIC50: −log10 of the molar value. Counter-ions that a name gives are not always drawn. Activity calls are given as the source filed them. The rule behind the calls is not given here.

Tests used:
Gamma-secretase = test: Inhibition of human gamma secretase expressed in HEK293 cells coexpressing human APP by soluble beta-APP detection based ELISA; type: cell-based
Procedure, shortened: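 HEK293 cells expressing recombinant human APP; soluble APPsβ production measured by ELISA with a mouse monoclonal antibody to the β-secretase neoepitope of hAPP.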

[1] = molecular target: Gamma-secretase (Homo sapiens) (UniProt Q96BI3+Q9NZ42+Q8WW43+P49768+Q92542+P49810); test: Inhibition of human gamma secretase-expressed in HEK293 co-expressing human Notch-1 cells assessed as effect on enzyme-mediated Notch-1 processing up to 5 uM; type: cell-based
Procedure, shortened: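 HEK293 cells expressing a human Notch-1 construct lacking the extracellular ligand-binding domain (analogous to constitutively active mouse NotchΔE); γ-secretase cleavage detected with a mouse monoclonal antibody to the γ-secretase neoepitope of human Notch-1; tested up to 5 μM.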

[2] = Toxicity in endothelial precursor cells co-cultured with stromal precursor ADSC cells by total nuclei count detection based phenotypic drug discovery based assay
Procedure, shortened: (§1)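 384-well coculture of endothelial colony-forming cells (ECFC) with adipose-derived stromal cells (ADSC) at 37 °C, 5% CO2. Screening at 2 μM single point on CD31-positive cord area; actives retested in 10-point dose response, with CD31 cord area as cord formation read-out and total nuclei count as cytotoxicity read-out.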

Beta-secretase 1 = Beta-secretase 1 (Homo sapiens, UniProt P56817); test: Inhibition of human BACE1 using BACE1-IgG construct by labeled substrate hydrolysis detection assay
Procedure, shortened: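 Soluble human BACE activity: purified BACE-IgG ectodomain construct hydrolyzing a labeled peptide substrate.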

[3] = Inhibition of endothelial cord area formation in endothelial precursor cells by CD31 cord area detection based phenotypic drug discovery based assay; type: functional; procedure, shortened: as §1
[4] = Inhibition of cell migration in endothelial precursor cells by Oris cell migration kit based phenotypic drug discovery based assay; type: functional
U-87 MG [5] = test: In-vivo inhibition of angiogenesis in human U87MG cells xenografted in athymic nude Harlan mouse at 30 mg/kg, sc dosed twice daily for 3 days measured 3 days post dose by fluorescence microscopy; type: functional, organism-based; parameters: dose 30 mg/kg; details: U-87MG ATCC
Procedure, shortened: (§2)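 U87MG glioblastoma cells mixed 1:1 with Matrigel, 5.0 × 10^6 cells injected subcutaneously into right rear flank of female athymic nude mice; grown to mean 250 mm3, randomized by tumor volume and body weight (10/group). Dosing twice daily for 3 days: sc in 100% peanut oil, or oral gavage in 10% acacia. Tumors excised, zinc-Tris fixed, paraffin sectioned at 4 μm.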

[6] = Toxicity in human HeLa cells assessed as cell cycle arrest at G2M phase by flow cytometry based phenotypic drug discovery based assay
HEK293 = test: Inhibition of ACC expressed in HEK293 cells assessed as effect on incorporation of [14C]acetate into triacylglycerol; type: cell-based; details: Homo sapiens
Procedure, shortened: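 HEK293 cells moved from growth medium (DMEM, 10% FBS) into Opti-MEM containing compound in 0.2% DMSO for 1 h, then labeled with 30 μM [14C]acetate for 4 h. Cells washed, dissolved in Triton X-100 (0.175%) with basic ethanol/isopropanol at room temperature; labeled triacylglycerol extracted into heptane and counted by liquid scintillation.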

U-87 MG [7] = test: In-vivo inhibition of angiogenesis in human U87MG cells xenografted in athymic nude Harlan mouse at 10 mg/kg oral gavage dosed twice daily for 3 days measured 3 days post dose by fluorescence microscopy; type: functional, organism-based; parameters: dose 10 mg/kg; details: U-87MG ATCC; procedure, shortened: as §2

Sequence of Beta-secretase 1 (P56817 whole entry, the tested form may be a part): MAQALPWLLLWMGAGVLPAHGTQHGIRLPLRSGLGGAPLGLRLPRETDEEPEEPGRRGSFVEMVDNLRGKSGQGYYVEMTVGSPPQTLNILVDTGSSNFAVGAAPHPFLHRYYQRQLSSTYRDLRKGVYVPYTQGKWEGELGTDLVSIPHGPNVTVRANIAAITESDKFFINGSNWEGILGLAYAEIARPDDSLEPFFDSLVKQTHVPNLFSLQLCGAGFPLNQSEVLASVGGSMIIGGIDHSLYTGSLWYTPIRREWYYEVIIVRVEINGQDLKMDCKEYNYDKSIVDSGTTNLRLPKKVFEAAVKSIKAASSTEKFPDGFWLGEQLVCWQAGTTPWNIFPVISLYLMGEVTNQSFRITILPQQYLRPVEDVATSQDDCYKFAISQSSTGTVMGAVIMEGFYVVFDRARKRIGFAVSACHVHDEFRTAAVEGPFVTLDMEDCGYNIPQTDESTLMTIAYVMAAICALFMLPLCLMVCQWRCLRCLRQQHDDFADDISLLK

Row | Compound | pIC50 (Gamma-secretase) | inhibition [1] | pIC50 (Beta-secretase 1) | pIC50 [3] | pIC50 [4] | pEC50 [3] | pIC50 [2] | inhibition (U-87 MG [5]) | pEC50 [2] | pEC50 [6] | inhibition (HEK293) | inhibition (U-87 MG [7])
1 | Cc1ccc(OCC(=O)N[C@@H]2c3cc(NC(=O)COc4ccc(C#N)cc4C)ccc3C[C@H]2O)cc1 | < 5.30 | inactive | 4.87 | 5.60 |  |  | < 5.00 |  |  |  |  | 
2 | Cc1ccc(OCC(=O)N[C@H]2c3cc(NC(=O)COc4ccc(C#N)cc4C)ccc3C[C@H]2O)cc1 | < 5.30 | inactive | 5.40 | 5.84 |  |  | < 5.00 |  |  |  |  | 
3 | Cc1ccc(OCC(=O)N[C@H]2c3cc(NC(=O)[C@@H](C)Oc4ccc(C#N)cc4C)ccc3C[C@@H]2O)cc1 (mixture of isomers) |  | inactive |  |  | < 4.40 | 7.68 |  | Active | < 5.00 | < 5.00 |  | 
4 | CCNC(=O)Nc1sc2ccccc2c1C(=O)N1CCC2(CC1)CC(=O)c1cc(-c3nccs3)ccc1O2 |  |  |  |  | 4.89 | 7.39 |  |  | < 5.00 | < 5.00 | Active | 
5 | Cc1ccc(OCC(=O)N[C@@H]2c3cc(NC(=O)COc4ccc(C#N)cc4C)ccc3C[C@@H]2O)cc1 | < 5.30 | inactive | 4.34 | 5.04 |  |  | < 5.00 |  |  |  |  | 
6 | Cc1ccc(OCC(=O)N[C@H]2c3cc(NC(=O)COc4ccc(C#N)cc4C)ccc3C[C@@H]2O)cc1 | < 5.30 | inactive | 6.85 | 7.66 |  |  | < 5.00 |  |  |  |  | 

Now from value to compound, other results behind:

Row | pIC50 (Gamma-secretase) | inhibition [1] | pIC50 (Beta-secretase 1) | pIC50 [3] | pIC50 [4] | pEC50 [3] | Compound | pIC50 [2] | inhibition (U-87 MG [5]) | pEC50 [2] | pEC50 [6] | inhibition (HEK293) | inhibition (U-87 MG [7])
7 |  |  |  | 8.38 | 4.78 |  | CNC(=O)c1cc(Oc2ccc(NC(=O)Nc3ccc(Cl)c(C(F)(F)F)c3)cc2)ccn1 [SORAFENIB TOSYLATE] |  |  | 5.26 | < 5.00 |  | 
8 |  |  |  | 8.02 | 4.87 |  | CCN(CC)CCNC(=O)c1c(C)[nH]c(/C=C2\C(=O)Nc3ccc(F)cc32)c1C [SUNITINIB] |  |  | < 5.00 | < 5.00 |  | Active
